Measured values of several laboratories.
Lines come from different studies, so protocols differ.
Target: Serine/threonine-protein kinase PAK 1 (PAK1, Homo sapiens, UniProt Q13153)

Compound	test	setting	remaining binding [%]
CCN1CCN(Cc2ccc(C(=O)Nc3ccc(C)c(Oc4ccc5c(c4)CC(=O)N5)c3)cc2C(F)(F)F)CC1	binding, competition with immobilised ligand	1 µM	100
NS(=O)(=O)c1cc(NC(=O)Cc2ccccc2)ccc1Oc1cccc(Cl)c1	cell-free assay, competition with immobilised ligand	1 µM	88
CN(CCCC(F)(F)F)c1nccc(-c2cnn3ncccc23)n1	binding	1 µM	98
CO[C@@H](C)c1c(Nc2ccc([C@@H](N(C)C(=O)C3CCS(=O)(=O)CC3)C(F)(F)F)cc2)cnc2cc(Cl)nn12	cell-free assay, competition with immobilised ligand	1 µM	83
c1cncc(-c2cccc(Nc3nccc(NC4CCCCC4)n3)c2)c1	binding, competition with immobilised ligand	10 µM	85
CN(C)c1ncnc(-c2ccc3nc(Nc4cc(CN5CCN(C(=O)CC(F)(F)F)CC5)ccn4)[nH]c3c2)c1Cl	cell-free assay, competition with immobilised ligand	1 µM	100
O=C(c1ccc(Nc2ncc(Cl)c(-c3ccc(Cl)s3)n2)cc1)N1CCC(N2CCCC2)CC1	binding, competition with immobilised ligand	1 µM	68
O=C(Nc1cccnn1)N1CCC(=Cc2cccc(Oc3ccc(C(F)(F)F)cn3)c2)CC1	cell-free assay, competition with immobilised ligand	1 µM	72
C[C@@H](c1ccc(-n2cnc3c(N)ncnc32)cc1)N1CCc2nn(C)c(Cc3ccccc3)c2C1=O	binding, competition with immobilised ligand	0.1 µM	97
Cc1cnc(Nc2ccc(C(=O)N3CCC(N4CCCC4)CC3)cc2)nc1-c1cc2ccccc2s1	binding, competition with immobilised ligand	1 µM	98
C[C@H](c1ccnc(Nc2nc3ccc(-c4cc(N(C)C)ncn4)cc3[nH]2)c1)N1CCN(C(=O)CC(F)(F)F)CC1	cell-free assay, competition with immobilised ligand	0.1 µM	77
O=C(c1ccc(Nc2ncc(Cl)c(-c3cc4ccccc4s3)n2)cc1)N1CCC(N2CCCC2)CC1	binding, competition with immobilised ligand	1 µM	85
O=C(NCC1CCOCC1)c1n[nH]cc1NC(=O)c1c(F)cccc1F	binding, competition with immobilised ligand	1 µM	100
N[C@@H]1CCN(c2nccc(-c3cnn4ncccc34)n2)C1	binding	1 µM	100
COc1cc(-c2cn(C3CCc4c(F)cccc4N(CC(F)(F)F)C3=O)nn2)ccc1-n1cnc(C)c1 (centres unmarked)	cell-free assay, competition with immobilised ligand	1 µM	93
Cc1cnn2ncc(-c3ccnc(N(C)C)n3)c2c1	binding	1 µM	71
CN(C)C(=O)Cn1cc(-c2nc([C@@](C)(c3ccc(-c4cnc(N)nc4)cc3)C3CC3)no2)cn1	cell-free assay, competition with immobilised ligand	1 µM	100
c1cnn2ncc(-c3ccnc(N4CCC45COC5)n3)c2c1	binding	1 µM	90
COc1cnc(Nc2cccc(S(N)(=O)=O)c2)nc1N1CCN(c2ccccc2)CC1	binding, competition with immobilised ligand	1 µM	99
CC1CCCN1c1nccc(-c2cnn3ncccc23)n1 (centres unmarked)	binding	1 µM	100
CC(C)(C)c1ccc(-c2nc(CBr)nn2-c2cccc(O)c2)cc1	cell-free assay, competition with immobilised ligand	10 µM	98
COc1ccnn2ncc(-c3ccnc(N(C)C)n3)c12	binding	1 µM	79
C[C@@H]1CN(c2ccc3ncc(-c4ccc5[nH]nc(C6CC6)c5c4)n3n2)C[C@H](C)O1	binding, competition with immobilised ligand	0.5 µM	98
